Data reported in publication PMC6018888 (Drug Design, Development and Therapy, 2018).

Test system: healthy Japanese and non-Asian adult male subjects
Test: Safety and tolerability assessment
Assay type: in vivo, human
Details: for incidence of TEAEs: 10 mg dose level
Outline: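 Adverse events were assessed daily in all dosed subjects, graded by Rheumatology Common Toxicity Criteria v2.0, with relatedness judged by the investigator. Clinical laboratory samples were taken at screening, admission, days 2, 5, 7 and 13, and at follow-up. Supine vital signs and oral temperature were measured at set times. Physical examination and 12-lead ECG were done at screening and follow-up.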

[1] = Japanese subjects, pooled verinurad (n=24)
[2] = Non-Asian subjects, pooled verinurad (n=6)

Q: Which results are given for `CC(C)(Sc1ccncc1-c1ccc(C#N)c2ccccc12)C(=O)O` [verinurad]?
A: AE possibly related to study drug, severe severity/life-threatening [1]: 0 n (%) [events]; Any AE, severe severity/life-threatening [1]: 0 n (%) [events]; SAEs [1]: 0 n (%) [events]; incidence of TEAEs (Japanese subjects): 2 n; AE possibly related to study drug, moderate severity [2]: 0 n (%) [events]; AE possibly related to study drug, severe severity/life-threatening [2]: 0 n (%) [events]; Any AE, severe severity/life-threatening [2]: 0 n (%) [events]; SAEs [2]: 0 n (%) [events]; Subjects withdrawn due to AEs [2]: 0 n (%) [events]; serum chemistry, hematology, coagulation, urinalysis parameters (all subjects): No safety concerns were identified; vital signs, 12-lead electrocardiograms, physical examinations (all subjects): No clinically significant findings; deaths, serious AEs, significant AEs of interest (all subjects, during the study): No deaths, other serious AEs, or other significant AEs of interest were reported; tolerability (healthy male Japanese and non-Asian subjects, single and multiple once-daily doses 2.5 to 15 mg): well tolerated; incidence of TEAEs (non-Asian subjects): 2 n; serum creatinine elevation (one subject, 3 days after a single 2.5 mg dose, resolved by day 14): 1.5 × baseline; TEAE of moderate severity (one subject, day 13 following daily dosing with 10 mg, unlikely to be related): moderately severe muscle strain
